Test results reported in the M2OR odorant receptor database.

Key:
Conditions in all cases: stereoisomer not certain
OR10H3 (Homo sapiens) = target: T1, OR10H3 (Homo sapiens) (UniProt O60404)
T1 sequence (whole entry): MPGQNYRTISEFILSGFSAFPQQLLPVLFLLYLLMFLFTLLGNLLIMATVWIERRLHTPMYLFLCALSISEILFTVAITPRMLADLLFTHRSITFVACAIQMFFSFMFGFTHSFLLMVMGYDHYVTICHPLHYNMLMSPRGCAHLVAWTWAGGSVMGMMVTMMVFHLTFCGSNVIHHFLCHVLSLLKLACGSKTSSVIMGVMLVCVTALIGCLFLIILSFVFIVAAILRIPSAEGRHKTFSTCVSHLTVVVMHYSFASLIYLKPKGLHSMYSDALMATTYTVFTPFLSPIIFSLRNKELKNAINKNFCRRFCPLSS
Outline: (§1)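 Each entry records the cell line, G-protein, co-transfected protein and tags used. Methods varied with the source, often transient luciferase assays in mammalian cell lines. A receptor–molecule pair is called responsive (active) if the original authors judged its signal statistically different from baseline and non-responsive (inactive) otherwise.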

OR10H4 (Homo sapiens) = target: T2, OR10H4 (Homo sapiens) (UniProt Q8NGA5)
T2 sequence (whole entry): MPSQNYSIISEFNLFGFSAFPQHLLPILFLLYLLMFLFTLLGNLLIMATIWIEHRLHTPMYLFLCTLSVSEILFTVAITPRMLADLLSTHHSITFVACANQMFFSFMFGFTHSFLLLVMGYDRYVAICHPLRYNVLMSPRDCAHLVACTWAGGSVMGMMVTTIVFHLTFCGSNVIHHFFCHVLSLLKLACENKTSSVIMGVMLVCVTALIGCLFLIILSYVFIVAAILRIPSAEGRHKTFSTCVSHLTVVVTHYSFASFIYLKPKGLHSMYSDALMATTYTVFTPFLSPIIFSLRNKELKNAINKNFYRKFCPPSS
Outline: as §1

OR10H5 (Homo sapiens) = target: T3, OR10H5 (Homo sapiens) (UniProt Q8NGA6)
T3 sequence (whole entry): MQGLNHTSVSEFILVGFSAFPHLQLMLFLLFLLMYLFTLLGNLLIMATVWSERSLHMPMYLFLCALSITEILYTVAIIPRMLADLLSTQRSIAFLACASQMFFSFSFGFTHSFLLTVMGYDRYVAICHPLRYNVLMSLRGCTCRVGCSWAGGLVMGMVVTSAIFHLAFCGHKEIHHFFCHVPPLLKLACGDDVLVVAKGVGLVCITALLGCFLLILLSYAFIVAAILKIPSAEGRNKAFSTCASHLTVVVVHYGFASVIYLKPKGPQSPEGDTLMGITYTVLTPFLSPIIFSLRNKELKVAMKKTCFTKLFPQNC
Outline: as §1

OR10J1 (Homo sapiens) = target: T4, OR10J1 (Homo sapiens) (UniProt P30954)
T4 sequence (whole entry): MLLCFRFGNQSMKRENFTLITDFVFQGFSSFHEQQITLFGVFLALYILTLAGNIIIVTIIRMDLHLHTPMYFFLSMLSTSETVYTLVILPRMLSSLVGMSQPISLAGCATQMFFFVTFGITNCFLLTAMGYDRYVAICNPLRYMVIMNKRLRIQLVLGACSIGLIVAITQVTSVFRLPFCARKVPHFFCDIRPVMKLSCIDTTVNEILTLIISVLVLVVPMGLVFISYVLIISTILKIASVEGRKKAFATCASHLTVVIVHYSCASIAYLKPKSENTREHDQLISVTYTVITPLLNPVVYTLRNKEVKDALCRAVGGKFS
Outline: as §1

OR10J3 (Homo sapiens) = target: T5, OR10J3 (Homo sapiens) (UniProt Q5JRS4)
T5 sequence (whole entry): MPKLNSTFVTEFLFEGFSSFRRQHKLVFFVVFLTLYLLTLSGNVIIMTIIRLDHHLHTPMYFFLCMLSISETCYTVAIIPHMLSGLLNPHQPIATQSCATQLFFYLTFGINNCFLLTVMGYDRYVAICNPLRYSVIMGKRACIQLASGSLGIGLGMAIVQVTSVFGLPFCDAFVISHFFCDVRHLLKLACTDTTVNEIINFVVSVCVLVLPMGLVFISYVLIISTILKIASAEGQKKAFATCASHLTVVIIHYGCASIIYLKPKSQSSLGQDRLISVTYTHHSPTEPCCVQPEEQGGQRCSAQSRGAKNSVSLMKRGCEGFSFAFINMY
Outline: as §1

OR10J5 (Homo sapiens) = target: T6, OR10J5 (Homo sapiens) (UniProt Q8NHC4)
T6 sequence (whole entry): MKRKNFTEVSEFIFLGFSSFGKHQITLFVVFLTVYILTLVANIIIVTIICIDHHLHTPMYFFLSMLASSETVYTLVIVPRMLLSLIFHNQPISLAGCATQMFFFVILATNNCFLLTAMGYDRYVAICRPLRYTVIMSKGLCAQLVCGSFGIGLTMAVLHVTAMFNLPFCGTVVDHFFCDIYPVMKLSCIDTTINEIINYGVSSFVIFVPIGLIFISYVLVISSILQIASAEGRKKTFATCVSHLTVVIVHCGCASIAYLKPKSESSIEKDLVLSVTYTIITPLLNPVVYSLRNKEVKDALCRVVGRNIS
Outline: as §1

OR10K1 (Homo sapiens) = target: T7, OR10K1 (Homo sapiens) (UniProt Q8NGX5)
T7 sequence (whole entry): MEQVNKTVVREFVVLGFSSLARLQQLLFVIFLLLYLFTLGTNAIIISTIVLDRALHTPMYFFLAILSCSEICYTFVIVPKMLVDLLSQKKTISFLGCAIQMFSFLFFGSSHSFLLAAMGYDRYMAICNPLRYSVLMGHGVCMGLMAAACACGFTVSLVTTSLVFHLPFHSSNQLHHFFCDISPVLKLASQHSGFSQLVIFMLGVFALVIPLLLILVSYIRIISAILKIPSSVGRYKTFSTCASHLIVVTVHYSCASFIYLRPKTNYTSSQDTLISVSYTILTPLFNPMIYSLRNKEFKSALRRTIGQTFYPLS
Outline: as §1

OR10K2 (Homo sapiens) = target: T8, OR10K2 (Homo sapiens) (UniProt Q6IF99)
T8 sequence (whole entry): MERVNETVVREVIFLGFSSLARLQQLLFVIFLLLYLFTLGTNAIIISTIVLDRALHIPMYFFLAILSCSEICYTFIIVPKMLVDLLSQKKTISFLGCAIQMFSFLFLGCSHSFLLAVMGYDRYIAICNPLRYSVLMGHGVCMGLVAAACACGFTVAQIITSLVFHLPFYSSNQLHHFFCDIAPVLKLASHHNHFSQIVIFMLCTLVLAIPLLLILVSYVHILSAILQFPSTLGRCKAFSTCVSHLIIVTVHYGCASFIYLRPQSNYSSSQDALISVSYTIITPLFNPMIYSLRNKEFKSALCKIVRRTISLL
Outline: as §1

OR10P1 (Homo sapiens) = target: T9, OR10P1 (Homo sapiens) (UniProt Q8NGE3)
T9 sequence (whole entry): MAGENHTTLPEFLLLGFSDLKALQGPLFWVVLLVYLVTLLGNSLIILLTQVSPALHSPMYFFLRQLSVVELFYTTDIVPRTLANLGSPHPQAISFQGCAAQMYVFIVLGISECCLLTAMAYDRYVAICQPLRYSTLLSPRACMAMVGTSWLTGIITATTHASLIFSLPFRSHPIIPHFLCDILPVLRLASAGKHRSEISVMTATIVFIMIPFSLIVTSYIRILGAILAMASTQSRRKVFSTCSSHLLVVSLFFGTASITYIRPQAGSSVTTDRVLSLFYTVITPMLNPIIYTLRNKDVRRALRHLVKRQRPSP
Outline: as §1

OR10Q1 (Homo sapiens) = target: T10, OR10Q1 (Homo sapiens) (UniProt Q8NGQ4)
T10 sequence (whole entry): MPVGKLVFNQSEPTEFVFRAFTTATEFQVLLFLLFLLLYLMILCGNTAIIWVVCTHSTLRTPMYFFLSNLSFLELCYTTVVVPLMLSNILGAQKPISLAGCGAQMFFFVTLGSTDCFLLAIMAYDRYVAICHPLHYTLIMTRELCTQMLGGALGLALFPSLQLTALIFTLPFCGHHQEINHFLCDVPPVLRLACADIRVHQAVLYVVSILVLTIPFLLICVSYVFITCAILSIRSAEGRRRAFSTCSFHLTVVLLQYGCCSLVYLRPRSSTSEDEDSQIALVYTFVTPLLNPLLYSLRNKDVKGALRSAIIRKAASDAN
Outline: as §1

Measured: odorant receptor agonist call

CC(CO)CS (stereo not given)
inactive: all assays above
